KDM4C inh = blocks human GASC-1 (KDM4C) demethylase activity | 96,000 tested, 0.15% active | Q9H3R0 | inhibition, % at 12.5 µM | GST-KDM4C 2-372, H3K9me3 peptide, LANCE TR-FRET | AID 720574;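 active = mean replicate inhibition above about 25%, with at least 55% of replicates also reaching it, limit read from the data, passing the limit was not always enough; inconclusive = only one of those two conditions met; inactive = neither condition met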
Target sequence (Q9H3R0 2-372 limits assumed): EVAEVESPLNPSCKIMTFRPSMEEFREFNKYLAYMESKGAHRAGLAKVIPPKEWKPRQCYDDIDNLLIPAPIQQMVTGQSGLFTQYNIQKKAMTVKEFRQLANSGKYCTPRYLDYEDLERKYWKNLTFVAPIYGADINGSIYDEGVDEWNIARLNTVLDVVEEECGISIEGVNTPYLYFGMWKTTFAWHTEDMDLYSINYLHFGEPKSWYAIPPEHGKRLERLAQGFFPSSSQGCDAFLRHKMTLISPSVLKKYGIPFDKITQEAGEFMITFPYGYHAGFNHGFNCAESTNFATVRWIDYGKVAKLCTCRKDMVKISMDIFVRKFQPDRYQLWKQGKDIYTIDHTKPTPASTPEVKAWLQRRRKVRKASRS
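Material: GST-tagged GASC-1 (JMJD2C) catalytic fragment, aa 2-372. Input: enzyme final amount 10 nM. Medium: HEPES buffer, pH 7.5, plus ascorbate. Reagent: H3K9me3 peptide substrate, Fe(II), 2-oxoglutarate. Doses: single dose. Times: reaction 30 min RT, detection step 1 h RT. Measured by: LANCE TR-FRET. Evaluation: Fall in 671/618 emission ratio as inhibition.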
IDH1 mut inh = blocks human IDH1 R132H reductase activity | inhibition, % at 10 µM | diaphorase/resazurin fluorescence, 60 min | O75874 | 70,000 tested, 0.18% active | AID 624101; in the data active = inhibition above about 34%; inconclusive = no clear call, values can overlap the other calls; inactive = below about 11%;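 note: 0% = DMSO and 100% = no enzyme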
Target sequence (O75874 whole entry R132H): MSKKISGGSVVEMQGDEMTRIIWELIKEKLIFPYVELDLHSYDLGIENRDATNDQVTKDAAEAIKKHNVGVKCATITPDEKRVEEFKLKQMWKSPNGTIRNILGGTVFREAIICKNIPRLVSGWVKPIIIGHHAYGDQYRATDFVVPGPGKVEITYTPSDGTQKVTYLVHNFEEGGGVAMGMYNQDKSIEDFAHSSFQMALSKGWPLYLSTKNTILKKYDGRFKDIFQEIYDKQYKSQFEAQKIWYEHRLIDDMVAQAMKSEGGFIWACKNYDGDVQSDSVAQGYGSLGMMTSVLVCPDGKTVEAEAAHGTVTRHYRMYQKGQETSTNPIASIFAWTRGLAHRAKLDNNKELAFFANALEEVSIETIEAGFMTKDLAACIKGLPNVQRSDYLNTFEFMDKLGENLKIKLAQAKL
T cruzi growth-1 = blocks T. cruzi growth in NIH3T3 culture | T. cruzi beta-gal in NIH3T3, GalScreen luminescence, 90 h | inhibition, % at 8.34 µM | 77,000 tested, 5.9% active;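 active = mean inhibition above about 93%, with at least 55% of replicates each passing it, limit read from the data, passing the limit was not always enough; inconclusive = only one of those two conditions holds; inactive = neither condition holds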
T cruzi growth-2 = blocks T. cruzi growth in NIH3T3 host cells | T. cruzi beta-gal in NIH3T3, GalScreen luminescence, 90 h | shares compounds with T cruzi growth-1 | inhibition, % at 8.35 µM | 5,600 tested, 72% active;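 active = mean replicate inhibition above about 95% and at least 55% of replicates individually reaching it, limit read from the data; inconclusive = only one of the two criteria is met; inactive = neither criterion is met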
T cruzi growth-3 = Trypanosoma cruzi proliferation inhibition. shares compounds with T cruzi growth-1. T. cruzi beta-gal in NIH3T3, GalScreen luminescence, 90 h. inhibition, % at 2.09 µM. 5,600 tested, 21% active. AID 651740;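 active = mean inhibition above about 95%, with at least 55% of replicates also reaching it, limit read from the data; inconclusive = meets just one of the two conditions; inactive = meets neither condition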;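 note: plate controls were neutral control median for no effect and positive control median for full effect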
3T3 cytotox = kills mouse NIH/3T3 fibroblasts; shares compounds with T cruzi growth-1; 5,600 tested, 14% active; cytotoxicity (signal decrease), % at 8.35 µM; NIH/3T3 viability, CellTiter-Glo ATP luminescence, 90 h;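 active = mean signal decrease across replicates above about 35% based on untreated-well scatter, with enough replicates individually passing, limit read from the data; inconclusive = no rule stated though some were filed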;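 note: 0% = median of neutral control wells and 100% = median of positive control wells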
NIH3T3 tox 2 = kills mouse NIH/3T3 fibroblasts | inhibition, % at 24.9 µM | NIH/3T3 viability, CellTiter-Glo ATP luminescence, 90 h | shares compounds with T cruzi growth-1 | AID 651744 | 5,600 tested, 56% active;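 active = mean loss of cell viability signal at or above a set limit, and enough replicates individually reaching it; inconclusive = meets only the mean limit or only the replicate share; inactive = meets neither condition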;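 note: 0% = median of neutral control wells and 100% = median of positive control wells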
Numbers without * were called inactive; ? = inconclusive; nt = not tested or not shown; ! = not active in a repeat. This excerpt belongs to a sample that is enriched for hits.

SMILES | KDM4C inh | IDH1 mut inh | T cruzi growth-1 | T cruzi growth-2 | T cruzi growth-3 | 3T3 cytotox | NIH3T3 tox 2
O=S(=O)(c1ccccc1)N1CC[C@@H]2[C@H](CO)Nc3ccc(C#Cc4cccc(F)c4)cc3[C@@H]21 | -3.0 | nt | ? | 100.7* | 111.0* | 46.2* | 59.2*
COc1ccc(NC(=O)N(C)C[C@H]2OCCCC[C@@H](C)Oc3ccc(NC(=O)Nc4ccc(F)cc4)cc3C(=O)N([C@H](C)CO)C[C@H]2C)cc1 | -1.4 | nt | 100.1* | 111.5* | 39.7 | -2.1 | -4.8
COc1ccc(NC(=O)Nc2ccc3c(c2)C(=O)N([C@@H](C)CO)C[C@@H](C)[C@@H](CN(C)C)OCCCC[C@H](C)O3)cc1 | -1.8 | 2.7 | 27.3 | nt | nt | nt | nt
Cc1ccc(S(=O)(=O)N2CC[C@@H]3[C@H](CO)Nc4ccc(C#Cc5ccc(F)cc5)cc4[C@@H]32)cc1 | -6.7 | nt | -11.3 | nt | nt | nt | nt
C[C@H](CO)N1C[C@H](C)[C@H](CN(C)C(=O)Nc2ccc(F)cc2)OCCCC[C@H](C)Oc2ccc(NC(=O)Nc3ccccc3)cc2C1=O | -0.4 | -2.8 | 122.6* | 107.3* | 49.7 | 6.4 | 1.3
C[C@H]1CN([C@@H](C)CO)C(=O)c2cccc(NC(=O)c3ccncc3)c2O[C@H]1CN(C)Cc1ccc(C(=O)Nc2ccccc2N)cc1 | -1.5 | -0.1 | nt | nt | nt | nt | nt
COc1ccc(C#Cc2cnc3c(c2)C(=O)N([C@H](C)CO)C[C@@H](C)[C@H](CN(C)C(=O)c2ccccc2F)O3)cc1 | -2.1 | -0.7 | 21.1 | nt | nt | nt | nt
O=C(Nc1cc(F)ccc1F)N1CCCCN2[C@H](C1)[C@@H](c1ccc(-c3ccccc3)cc1)[C@@H]2CO | -2.0 | nt | 99.2* | 101.1* | 101.7* | 61.5* | 105.7*
C[C@H](CO)N1C[C@H](C)[C@@H](CN(C)Cc2ccc(Oc3ccccc3)cc2)Oc2c(NC(=O)Nc3ccc(C(F)(F)F)cc3)cccc2C1=O | -0.4 | -1.6 | 128.7* | 101.3* | 88.7 | 8.1 | 104.3*
Cc1ccc(S(=O)(=O)N(C)C[C@@H]2Oc3cc(C#CC4CCCC4)ccc3S(=O)(=O)N([C@@H](C)CO)C[C@@H]2C)cc1 | -2.2 | -3.5 | 125.3* | 93.4 | 111.7* | 8.1 | 40.2*
CC(C)CC#Cc1ccc2c(c1)O[C@@H](CN(C)S(=O)(=O)c1cccc(F)c1)[C@H](C)CN([C@H](C)CO)S2(=O)=O | 2.3 | -5.1 | 121.0* | 103.1* | 86.6 | 45.3* | 106.4*
C[C@@H]1CN([C@@H](C)CO)C(=O)c2cccc(NC(=O)Nc3ccc(C(F)(F)F)cc3)c2O[C@@H]1CN(C)Cc1ccc2c(c1)OCO2 | -2.2 | 0.2 | ? | 104.5* | 12.7 | -6.9 | 104.2*
C[C@@H]1CN([C@@H](C)CO)S(=O)(=O)c2ccc(-c3cccc(C#N)c3)cc2O[C@@H]1CN(C)C(=O)c1ccc(F)cc1 | -1.1 | nt | 108.7*! | 97.3* | 91.2 | ? | 73.0*
CCC(=O)N1CCCCN2[C@@H](CO)[C@H](c3ccc(C#Cc4cccnc4)cc3)[C@@H]2C1 | -0.7 | nt | 77.5 | nt | nt | nt | nt
Cc1ccccc1-c1nc(SCC(=O)c2cccc([N+](=O)[O-])c2)n[nH]1 | nt | 0.4 | nt | nt | nt | nt | nt
Cc1ccc(S(=O)(=O)N(C)CCCc2nc3ccccc3[nH]2)cc1 | nt | -0.1 | nt | nt | nt | nt | nt
Cn1c(SCC(=O)Nc2ccc([N+](=O)[O-])cc2)nc2ccccc21 | nt | -0.5 | nt | nt | nt | nt | nt
C[C@H](CO)N1C[C@H](C)[C@H](CN(C)C(=O)C2CCCCC2)OCCCC[C@H](C)Oc2ccc(N(C)C)cc2C1=O | 3.3 | -7.6 | 99.9* | 53.2 | 19.6 | 5.5 | -18.7
COc1ccc(C#Cc2cnc3c(c2)C(=O)N([C@H](C)CO)C[C@@H](C)[C@H](CN(C)C(C)=O)O3)cc1 | 0.5 | -2.0 | ? | 32.0 | 7.7 | 13.7 | 33.0*
CN(c1cccc(NC(=O)Cc2ccccc2[N+](=O)[O-])c1)S(C)(=O)=O | nt | -0.6 | nt | nt | nt | nt | nt
Nc1nnc(SC/C=C/CSc2nnc(N)s2)s1 | nt | 0.6 | nt | nt | nt | nt | nt
Cc1cc(C)c(NC(=O)CN(c2ccc(Cl)cc2C)S(C)(=O)=O)c(C)c1 | nt | 0.4 | nt | nt | nt | nt | nt
COc1ccc(CN(C)C[C@H]2OCCCC[C@H](C)Oc3ccc(NS(=O)(=O)c4ccc(OC)cc4)cc3C(=O)N([C@H](C)CO)C[C@@H]2C)cc1 | 0.7 | 10.5 | 20.1 | nt | nt | nt | nt
CC(C)C(NC=O)C(=O)N1CCC2Oc3ccc(cc3)/C=C\NC(=O)C(Cc3ccccc3)NC(=O)C21 (stereo unspecified) | nt | 0.1 | nt | nt | nt | nt | nt
O=S(=O)(NCc1ccco1)c1ccc(Oc2ccccc2)cc1 | nt | -0.2 | nt | nt | nt | nt | nt
SMILES | KDM4C inh | IDH1 mut inh | T cruzi growth-1 | T cruzi growth-2 | T cruzi growth-3 | 3T3 cytotox | NIH3T3 tox 2
COc1ccccc1C(NC(C)=O)c1c(O)ccc2ccccc12 (stereo unspecified) | nt | 0.1 | nt | nt | nt | nt | nt
COc1cccc(-c2ccc([C@@H]3[C@@H](CO)N4CCCCN(C(=O)NC(C)C)C[C@H]34)cc2)c1 | -1.0 | nt | 73.8 | nt | nt | nt | nt
COC(=O)C(CC(=O)c1ccc(Br)cc1)n1cncn1 (stereo unspecified) | nt | 5.4 | nt | nt | nt | nt | nt
COc1ccc2ccc(=O)oc2c1C(OC(C)=O)C(=O)C(C)C (stereo unspecified) | nt | 0.3 | nt | nt | nt | nt | nt
CC1(C)Cc2nc3sc4c(SCC(=O)Nc5ccc(Cl)cc5)ncnc4c3cc2CO1 | nt | 1.8 | nt | nt | nt | nt | nt
COc1ccccc1-c1cnc2c(c1)C(=O)N([C@H](C)CO)C[C@@H](C)[C@H](CN(C)C(C)=O)O2 | -1.9 | -0.5 | 8.6 | nt | nt | nt | nt
C[C@H](CO)N1C[C@H](C)[C@@H](CN(C)C(=O)c2ccc(F)cc2)Oc2cc(-c3cccc(C#N)c3)ccc2S1(=O)=O | 0.4 | 3.9 | 47.7 | nt | nt | nt | nt
C[C@@H]1CN([C@H](C)CO)C(=O)c2cc(NC(=O)Nc3ccc(C(F)(F)F)cc3)ccc2O[C@@H](C)CCCCO[C@H]1CN(C)C(=O)Nc1ccc(F)cc1 | 0.2 | -1.1 | 86.9 | nt | nt | nt | nt
COCC#Cc1ccc2c(c1)O[C@@H](CN(C)S(=O)(=O)c1cccc(F)c1)[C@H](C)CN([C@H](C)CO)S2(=O)=O | -1.7 | -0.6 | 29.0 | nt | nt | nt | nt
COc1ccc(OC)c(NC(=O)COc2ccc3c(=O)c(-c4ccccc4OC)c(C(F)(F)F)oc3c2)c1 | nt | 0.2 | nt | nt | nt | nt | nt
C[C@@H]1CN([C@@H](C)CO)C(=O)c2cc(NC(=O)Nc3ccccc3)ccc2O[C@@H](C)CCCCO[C@@H]1CN(C)C(=O)Nc1ccc2c(c1)OCO2 | -0.3 | 8.2 | 11.4 | nt | nt | nt | nt
CCOC(=O)c1c(NC(=O)c2ccccc2N(C)S(C)(=O)=O)sc2c1CCCC2 | nt | -0.6 | nt | nt | nt | nt | nt
C[C@H]1CN([C@@H](C)CO)C(=O)c2cc(NS(=O)(=O)c3ccc(Cl)cc3)ccc2O[C@H]1CN(C)Cc1ccc(C(F)(F)F)cc1 | -3.8 | -0.5 | 129.4* | 109.3* | 71.6 | 32.2 | 103.2*

Screening results (PubChem)
